Measurements: article PMC12278411 (Acta Pharmaceutica Sinica. B, 2025)

How the values were obtained:
[1] = tested on: APAP-induced ALI (650 mg/kg APAP); assay: Survival period in APAP-induced acute liver injury; format: in vivo, C57BL/6 mice; settings: APAP 650 mg/kg, 96 h observation
How it was run: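 Male C57BL/6 mice (24–25 g), fasted 16 h with free water, randomised 10 per group. APAP 650 mg/kg i.p., immediately followed by oral test compound (5, 10 or 20 mg/kg; reference groups NAC 30 mg/kg or a RIPK2 inhibitor 10 mg/kg). A second dose was given 12 h after induction. Saline controls included. Survival followed over 96 h.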

RIPK2 (h) = RIPK2 (h) (Homo sapiens, UniProt O43353); assay: RIPK2 kinase assay; format: biochemical
[2] = Metabolic stability assay in human liver microsome; format: in vitro ADME
RIPK1 = biological target: T1, RIPK1 (Homo sapiens, UniProt Q13546); assay: RIPK1 kinase assay; format: biochemical
T1 sequence (Q13546 1-671): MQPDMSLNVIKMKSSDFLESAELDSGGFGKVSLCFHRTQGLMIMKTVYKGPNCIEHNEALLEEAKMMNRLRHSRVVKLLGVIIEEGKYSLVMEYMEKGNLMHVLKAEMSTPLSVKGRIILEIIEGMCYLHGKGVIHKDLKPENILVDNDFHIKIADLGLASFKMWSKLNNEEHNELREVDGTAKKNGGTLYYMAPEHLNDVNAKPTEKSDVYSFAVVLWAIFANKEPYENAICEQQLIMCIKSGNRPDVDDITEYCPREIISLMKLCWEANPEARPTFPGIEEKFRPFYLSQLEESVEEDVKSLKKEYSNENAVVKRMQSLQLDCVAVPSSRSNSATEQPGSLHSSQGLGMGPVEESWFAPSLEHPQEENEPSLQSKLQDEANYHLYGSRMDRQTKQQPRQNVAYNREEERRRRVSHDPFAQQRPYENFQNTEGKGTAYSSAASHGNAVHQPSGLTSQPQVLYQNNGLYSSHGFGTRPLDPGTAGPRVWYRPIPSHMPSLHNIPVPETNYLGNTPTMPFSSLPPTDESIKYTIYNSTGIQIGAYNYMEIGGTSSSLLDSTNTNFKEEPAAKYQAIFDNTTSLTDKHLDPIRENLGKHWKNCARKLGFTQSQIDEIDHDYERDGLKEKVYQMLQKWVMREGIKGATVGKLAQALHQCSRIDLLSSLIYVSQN

[3] = Pharmacokinetic study in mice, i.v. and p.o.; format: in vivo; settings: BALB/c, mouse, plasma, 10 mg/kg
[4] = Plasma exposure test, oral 10 mg/kg; format: in vivo; settings: 10 mg/kg p.o., BALB/c mice
How it was run: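 Test compound in saline with 2.5% DMSO, given orally at 10 mg/kg to BALB/c mice (20–22 g), n = 3. Blood drawn at 0.5, 2 and 6 h after dosing, centrifuged to obtain plasma. Proteins precipitated with acetonitrile containing SAHA internal standard, centrifuged again; supernatant concentrations quantified by LC–MS/MS.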

Chain of RIPK2 (h) (O43353 whole entry): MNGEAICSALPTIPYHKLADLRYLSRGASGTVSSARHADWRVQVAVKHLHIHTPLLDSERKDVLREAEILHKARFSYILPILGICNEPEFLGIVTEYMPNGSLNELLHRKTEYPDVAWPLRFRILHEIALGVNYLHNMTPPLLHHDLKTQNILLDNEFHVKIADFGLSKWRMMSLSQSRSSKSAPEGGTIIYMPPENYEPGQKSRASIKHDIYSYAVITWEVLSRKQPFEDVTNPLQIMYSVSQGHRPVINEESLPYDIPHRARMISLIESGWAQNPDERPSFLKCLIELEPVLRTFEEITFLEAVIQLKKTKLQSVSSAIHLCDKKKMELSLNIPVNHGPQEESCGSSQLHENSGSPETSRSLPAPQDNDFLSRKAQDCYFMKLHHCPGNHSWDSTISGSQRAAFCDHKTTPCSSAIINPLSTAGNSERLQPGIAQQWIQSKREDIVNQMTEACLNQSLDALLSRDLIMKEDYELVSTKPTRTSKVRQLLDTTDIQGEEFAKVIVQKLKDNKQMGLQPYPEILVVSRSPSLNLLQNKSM

Structure (SMILES)	survival of mice [1]	IC50 (RIPK2 (h)) [nM]	CL ([2]; human liver microsomes, 1 μmol/L) [mL/min/g·protein]	half-life at 1 μmol/L ([2]; human, pooled liver microsomes) [h]	RIPK1 Percentage%@1 μmol/L (RIPK1; active RIPK1 activity relative to control, 1 μmol/L) [%]	AUC(0-t) ([3]; iv) [ng·h/mL]	Cmax ([3]; iv) [ng/mL]	Vd ([3]; iv) [L/kg]	clearance ([3]; iv) [mL/min/kg]	half-life ([3]; iv) [h]	AUC(0-t) ([3]; po) [ng·h/mL]	Cmax ([3]; po) [ng/mL]	bioavailability ([3]; po) [%]	half-life ([3]; po) [h]	Plasma concentration 0.5 h ([4]; 0.5 h) [ng/mL]	Plasma concentration 2 h ([4]; 2 h) [ng/mL]	Plasma concentration 6 h ([4]; 6 h) [ng/mL]	IC50 (RIPK1) [nM]
CC(=O)N[C@@H](CS)C(=O)O [NAC, N-acetylcysteine]	only deferred the time of mortality																	
Fc1cc2scnc2cc1Nc1ncnc2sc(C3=CCNCC3)cc12 [RP1, N-(6-fluorobenzo[d]thiazol-5-yl)-6-(1,2,3,6-tetrahydropyridin-4-yl)thieno[2,3-d]pyrimidin-4-amine]		9	<12	> 2	99 ± 2													
CC(C)(C)S(=O)(=O)c1cc2c(Nc3ccc4scnc4c3)ncnc2cc1OCCOP(=O)(O)O [GSK2983559, 2-((4-(benzo[d]thiazol-5-ylamino)-6-(tert-butylsulfonyl)quinazolin-7-yl)oxy)ethyl dihydrogen phosphate]	significantly prolong the survival	7				3780 ± 255	5680 ± 521	9.46 ± 4.13	44.3	2.42 ± 0.86	3120 ± 1060	2620 ± 413	82.7	2.74 ± 0.25	1154 ± 125	145 ± 42	21 ± 11	> 30000
